Reference: ChEMBL document CHEMBL1144898, “Structure-based design and synthesis of novel potent Na+,K+ -ATPase inhibitors derived from a 5alpha,14alpha-androstane scaffold as positive inotropic compounds” (J Med Chem, 2003)

Assays:
[1] = tested on: Cavia porcellus; test: Inotropic activity by slow intravenous infusion in anesthetized guinea pigs(Maximal increase in+dp/dtmax); format: functional
How it was run: (§1)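 Anesthetized guinea pigs given compound by slow intravenous infusion; contractility read as +dP/dtmax. Values are the maximal increase in +dP/dtmax, the dose inducing the maximum inotropic effect, and the dose raising +dP/dtmax by 80% taken from dose–response curves.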

[2] = tested on: Cavia porcellus; test: Inotropic activity by slow intravenous infusion in anesthetized guinea pigs (dead/treated ratio = 1/3); format: functional
[3] = tested on: Cavia porcellus; test: Inotropic activity by slow intravenous infusion in anesthetized guinea pigs(Inotropic potency:dose increasing +dp/dtmax by 80%); format: functional; how it was run: as §1
[4] = tested on: Cavia porcellus; test: Inotropic activity by slow intravenous infusion in anesthetized guinea pigs(Dose inducing maximum positive inotropic effect); format: functional; how it was run: as §1
[5] = biological target: Sodium/potassium-transporting ATPase; test: Inhibitory activity against Na+/K+ ATPase was determined; format: protein-complex assay, Canis lupus familiaris
[6] = tested on: Sodium/potassium-transporting ATPase (Canis lupus familiaris); test: Inhibition activity against Na+/K+ ATPase (relative potency in comparison to digitoxigenin)
[7] = tested on: Cavia porcellus; test: Inotropic activity by slow intravenous infusion in anesthetized guinea pigs (dead/treated ratio = 10/10); format: functional
[8] = tested on: Cavia porcellus; test: Inotropic activity by slow intravenous infusion in anesthetized guinea pigs (dead/treated ratio = 1/5); format: functional
[9] = tested on: Cavia porcellus; test: (§2) Inotropic activity by slow intravenous infusion in anesthetized guinea pigs; format: organism-based; settings: guinea pig, in vivo
[10] = tested on: Cavia porcellus; test: Inotropic activity by slow intravenous infusion in anesthetized guinea pigs (dead/treated ratio = 3/3); format: functional
[11] = as §2; format: organism-based, Cavia porcellus; settings: guinea pig, in vivo, read-out: LD/ED80
[12] = tested on: Cavia porcellus; test: Inotropic activity by slow intravenous infusion in anesthetized guinea pigs (dead/treated ratio = 7/8); format: functional

| Structure (SMILES) | Increase [1] [%] | ED80 [3] [µM/kg] | EDmax [4] [µM/kg] | IC50 [5] [nM] | also measured |
| --- | --- | --- | --- | --- | --- |
| C[C@]12CC/C(=N\OCCCN)C[C@@H]1C(=O)C[C@@H]1[C@@H]2CC[C@]2(C)C(=O)CC[C@@H]12 | 129 | 6.55 | 18.2 | 800 | Dead/treated [2]: 1 |
| C[C@H]1/C(=C/C(=O)OCCN(C)C)CCC2C1C(=O)CC1C(C)(C)[C@@H](O)CC[C@]21C (stereo not given in full) [CASSAINE] | – | – | – | 5000 | Relative potency [6]: 0.1 |
| C[C@H]1O[C@@H](O[C@H]2[C@@H](O)C[C@H](O[C@H]3[C@@H](O)C[C@H](O[C@H]4CC[C@@]5(C)[C@H](CC[C@@H]6[C@@H]5C[C@@H](O)[C@]5(C)[C@@H](C7=CC(=O)OC7)CC[C@]65O)C4)O[C@@H]3C)O[C@@H]2C)C[C@H](O)[C@@H]1O [DIGOXIN] | 127 | 0.41 | 0.97 | – | Dead/treated [7]: 10 |
| CC(=O)NCCO/N=C1\CC[C@@]2(C)[C@H](C1)C(=O)C[C@@H]1[C@@H]2CC[C@]2(C)C(=O)CC[C@@H]12 | – | – | – | > 10000 | – |
| C[C@]12CCC(=NOCCN)C[C@@H]1[C@@H](O)C[C@@H]1[C@@H]2CC[C@]2(C)C(=O)CC[C@@H]12 (stereo in doubt; 22g) | 207 | 5.3 | 54.6 | 1200 | Dead/treated [8]: 1; LD/ED80 [9]: 17.8 |
| C[C@]12CC/C(=N\OCCN)C[C@@H]1[C@H](O)C[C@@H]1[C@@H]2CC[C@]2(C)C(O)CC[C@@H]12 (stereo not given in full) | 158 | 0.97 | 4.13 | 2000 | Dead/treated [10]: 3; selectivity ratio [11]: 9.6 |
| C[C@]12CC/C(=N/OCCN)C[C@@H]1[C@H](O)CC1C2CC[C@]2(C)C(O)CC[C@@H]12 (stereo not given in full) | – | – | – | 12000 | – |
| C[C@]12CCC(=NOCCN)C[C@@H]1C(=O)C[C@@H]1[C@@H]2CC[C@]2(C)C(=O)CC[C@@H]12 [ISTAROXIME] | 190 | 4.84 | 17.9 | – | Dead/treated [12]: 7; selectivity ratio [11]: 20.2 |
| C[C@]12CC/C(=N\OCCN)C[C@@H]1C(=O)C[C@@H]1[C@@H]2CC[C@]2(C)C(O)CC[C@@H]12 (stereo not given in full) | – | – | – | 600 | – |
| C[C@]12CC/C(=N\OCCN)C[C@@H]1C(O)C[C@@H]1[C@@H]2CC[C@]2(C)C(O)CC[C@@H]12 (stereo not given in full) | – | – | – | 10000 | – |
| C[C@]12CCC(=NOCCN)C[C@@H]1[C@@H](O)C[C@@H]1[C@@H]2CC[C@]2(C)C(=O)CC[C@@H]12 (stereo in doubt; 22n) | 154 | 14.8 | 111.2 | 2500 | Dead/treated [2]: 1; selectivity ratio [11]: 9.2 |
| C[C@]12CC/C(=N/OCCCN)C[C@@H]1[C@H](O)CC1C2CC[C@]2(C)C(O)CC[C@@H]12 (stereo not given in full) | – | – | – | 3000 | – |
| C[C@]12CC/C(=N\OCCCN)C[C@@H]1[C@H](O)C[C@@H]1[C@@H]2CC[C@]2(C)C(O)CC[C@@H]12 (stereo not given in full) | 99 | 1.58 | 7.37 | 2000 | Dead/treated [2]: 1 |
| C[C@]12CCC(=NOCCN)C[C@@H]1[C@H](O)CC1C2CC[C@]2(C)C(O)CC[C@@H]12 (stereo not given in full) | – | – | – | 1600 | – |
